Results published in ChEMBL document CHEMBL4138249, “Structure-activity analysis of CJ-15,801 analogues that interact with Plasmodium falciparum pantothenate kinase and inhibit parasite proliferation” (Eur J Med Chem, 2018).
Active and inactive are the calls of the source. The calls are words filed in the database; no cut-off is given here.

Legend:
[1] = Drug metabolism in human erythrocytes infected with Plasmodium falciparum 3D7 trophozoites assessed as esterase-mediated compound hydrolysis at 1 mM after 3 hrs by 1H-13C-HSQC NMR analysis; format: ADME, cell-based; conditions: 1000 µM
How it was run: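 Infected erythrocytes (>95% parasitemia) incubated 3 h with 13C3-labelled or unlabelled compound. Metabolites were extracted from about 2 × 10^8 parasites and analysed by 1H-13C HSQC in D2O with 200 μM TSP as shift reference. Two independent experiments.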

[2] = test system: Plasmodium falciparum; test: Antimalarial activity against Plasmodium falciparum 3D7 infected in human erythrocytes after 96 hrs in presence of 1 uM pantothenate by SYBR green fluorescence-based method; format: functional, organism-based; conditions: 3D7, 96 h
How it was run: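 Blood-stage parasites cultured 96 h in medium with 1 μM pantothenate across a range of compound concentrations; IC50 is the concentration giving 50% inhibition of proliferation. Each experiment run in triplicate, 2–7 independent experiments; mean ± range/2 (n = 2) or SEM (n = 3–7).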

[3] = test system: Plasmodium falciparum; test: Ratio of IC50 for Plasmodium falciparum 3D7 infected in human erythrocytes in presence of 100 uM pantothenate to IC50 for Plasmodium falciparum 3D7 infected in human erythrocytes in presence of 1 uM pantothenate; format: functional
How it was run: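 Paired 96 h proliferation assays with parasites in medium containing 100 μM versus 1 μM pantothenate. Fold-increase = IC50 at 100 μM pantothenate divided by IC50 at 1 μM. Two independent experiments in triplicate; error is range/2.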

[4] = biological target: T1, Pantothenate kinase, putative (Plasmodium falciparum (isolate 3D7)) (UniProt Q8ILP4); test: Inhibition of pantothenate kinase in Plasmodium falciparum 3D7 trophozoites at 100 uM using [14C]pantothenate as substrate after 15 to 60 mins by TopCount scintillation counting method relative to control
T1 sequence (whole entry): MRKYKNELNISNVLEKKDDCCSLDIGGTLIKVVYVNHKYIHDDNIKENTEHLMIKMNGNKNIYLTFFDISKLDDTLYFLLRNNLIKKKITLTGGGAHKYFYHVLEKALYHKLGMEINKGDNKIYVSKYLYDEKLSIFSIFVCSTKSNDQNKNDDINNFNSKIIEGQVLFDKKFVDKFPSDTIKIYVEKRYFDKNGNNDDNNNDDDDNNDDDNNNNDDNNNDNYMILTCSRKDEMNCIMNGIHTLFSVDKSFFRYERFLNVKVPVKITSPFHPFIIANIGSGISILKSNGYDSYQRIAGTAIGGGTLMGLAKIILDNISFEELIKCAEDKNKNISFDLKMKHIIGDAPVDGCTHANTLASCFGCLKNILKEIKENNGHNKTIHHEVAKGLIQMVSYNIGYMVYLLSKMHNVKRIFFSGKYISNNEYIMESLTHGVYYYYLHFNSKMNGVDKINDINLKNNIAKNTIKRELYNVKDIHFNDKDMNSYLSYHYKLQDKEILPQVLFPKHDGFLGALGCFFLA
How it was run: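 [14C]Pantothenate phosphorylation by PanK in P. falciparum lysate with compound at 100 μM. Pantothenate was 1.8 μM for R-compounds and 1 μM for S-compounds. Incubation period was pre-set within the linear range; percent inhibition versus DMSO-only controls. 3–8 experiments in duplicate, SEM.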

[5] = biological target: T2, Pantothenate kinase, putative (Plasmodium falciparum (isolate 3D7), UniProt Q8ILP4); test: Inhibition of pantothenate kinase in Plasmodium falciparum 3D7 trophozoites using [14C]pantothenate as substrate after 15 mins by TopCount scintillation counting method
T2 sequence (Q8ILP4 whole entry): T1 sequence (whole entry)
How it was run: (§1)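 PanK activity in P. falciparum lysate with 1.8 μM [14C]pantothenate and increasing compound concentrations, 15 min incubation within the linear range. Percent inhibition from [14C]pantothenate phosphorylated versus no compound. 2–5 experiments in duplicate; mean ± range/2 or SEM.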

[6] = Cysteine reactivity at pH 7.4 after 2 hrs by 1H NMR analysis; format: physicochemical; conditions: pH 7.4, 2 h
How it was run: (§2)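 Compound mixed with glutathione or L-cysteine at pH 7.4 and monitored by NMR for 2 h. The first spectrum was acquired 15 min after mixing. N-ethylmaleimide served as a reactive Michael acceptor reference.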

[7] = Cytotoxicity against HEK293 cells assessed as inhibition of cell proliferation at 100 uM after 96 hrs by CellTiter-Glo assay relative to control; format: cell-based; conditions: human
How it was run: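 HEK-293 proliferation measured over 96 h with compound at 100 μM; percent inhibition reported.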

[8] = Cytotoxicity against human WI38 cells assessed as inhibition of cell proliferation at 100 uM after 48 hrs by CellTiter-Glo assay relative to control; format: cell-based, WI-38
How it was run: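 WI-38 proliferation measured over 48 h with compound at 100 μM; percent inhibition reported.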

[9] = Selectivity index, ratio of cytotoxic concentration for HEK293 cells to IC50 for Plasmodium falciparum 3D7 infected in human erythrocytes in presence of 1 uM pantothenate; format: toxicity, cell-based; conditions: read-out: Selectivity Index
[10] = Selectivity index, ratio of cytotoxic concentration for human WI38 cells to IC50 for Plasmodium falciparum 3D7 infected in human erythrocytes in presence of 1 uM pantothenate; format: toxicity, cell-based; conditions: read-out: Selectivity Index
[11] = biological target: T1, Pantothenate kinase, putative (Plasmodium falciparum (isolate 3D7)); test: Inhibition of pantothenate kinase in Plasmodium falciparum 3D7 trophozoites at 1 to 100 uM using [14C]pantothenate as substrate after 15 mins by TopCount scintillation counting method; how it was run: as §1
[12] = Cysteine reactivity at pH 7.4 after 15 mins by 1H NMR analysis; format: physicochemical; conditions: pH 7.4, 0.25 h; how it was run: as §2
[13] = test system: Plasmodium falciparum; test: Antimalarial activity against blood stage of Plasmodium falciparum in presence of pantothenate by [3H]hypoxanthine incorporation assay; format: functional, organism-based

Row | IC50 [2] | inhibition [4] | Compound | Ratio IC50 [3] | inhibition at 96 h, 100 µM [7] | inhibition at 48 h, 100 µM [8] | also measured
1 | 158 µM | inactive | CCOC(=O)/C=C/NC(=O)c1ccccc1 | 1 | – | – | –
2 | > 200 µM | < 25% | CCOC(=O)/C=C\NC(=O)[C@H](O)C(C)(C)CO | – | -6% | 1% | –
3 | > 200 µM | < 25% | COC(=O)/C=C\NC(=O)[C@H](O)C(C)(C)CO | – | – | – | –
4 | > 200 µM | > 90% | COC(=O)/C=C/NC(=O)[C@H](O)C(C)(C)CO | – | 0% | 4% | inhibition [11]: Active
5 | > 100 µM | < 25% | CCOC(=O)/C=C/NC(=O)[C@@H](O)C(C)(C)CO | – | -9% | -6% | –
6 | > 100 µM | < 25% | COC(=O)/C=C/NC(=O)[C@@H](O)C(C)(C)CO | – | -2% | -18% | –
7 | > 100 µM | < 25% | CC(C)(C)OC(=O)/C=C\NC(=O)[C@@H](O)C(C)(C)CO | – | -11% | 26% | –
8 | > 100 µM | < 25% | COC(=O)/C=C\NC(=O)[C@@H](O)C(C)(C)CO | – | -12% | -20% | –
9 | 144 µM | inactive | CCOC(=O)/C=C/NC(=O)[C@@H]1OC(C)(C)OCC1(C)C | 0.9 | – | – | –
10 | 93 µM | inactive | CCOC(=O)/C(C)=C/NC(=O)[C@@H]1OC(C)(C)OCC1(C)C | 1 | – | – | –
11 | 159 µM | > 90% | CCOC(=O)/C=C/NC(=O)[C@H](O)C(C)(C)CO | >1.3 | -5% | 36% | inhibition [11]: Active; selectivity ratio [9]: > 0.6; selectivity ratio [10]: > 0.6
12 | 42 µM | > 90% | CC(C)(C)OC(=O)/C=C/NC(=O)[C@H](O)C(C)(C)CO | 3.1 | -1% | 0% | inhibition [11]: Active; selectivity ratio [9]: > 2; selectivity ratio [10]: > 2
13 | > 100 µM | < 25% | CCOC(=O)/C=C\NC(=O)[C@@H](O)C(C)(C)CO | – | -6% | -6% | –
14 | > 200 µM | inactive | CCOC(=O)/C=C/NC(=O)c1cccnc1 | – | – | – | –

Continued, molecule first:

Row | Compound | IC50 [2] | inhibition [4] | Ratio IC50 [3] | inhibition at 96 h, 100 µM [7] | inhibition at 48 h, 100 µM [8] | also measured
15 | CC(C)(CO)[C@@H](O)C(=O)N/[13CH]=[13CH]/[13C](=O)O | – | – | – | – | – | Drug metabolism [1]: Metabolite_Detected
16 | CC(C)(CO)[C@@H](O)C(=O)N/C=C/C(=O)OCc1ccccc1 | 13 µM | > 90% | >7.7 | 5% | 19% | IC50 [5]: 0.14 µM; Drug metabolism [6]: Metabolite_Notdetected; selectivity ratio [9]: > 8; selectivity ratio [10]: > 8
17 | CC(C)(C)OC(=O)/C=C\NC(=O)[C@H](O)C(C)(C)CO | 39 µM | < 25% | 1 | -9% | -14% | –
18 | CC(C)(CO)[C@H](O)C(=O)N/C=C/C(=O)OCc1ccccc1 | > 100 µM | < 25% | – | -6% | 19% | –
19 | CCOC(=O)/C(C)=C/NC(=O)[C@H](O)C(C)(C)CO | > 200 µM | Active | – | – | – | inhibition [11]: inactive
20 | CC(C)(CO)[C@@H](O)C(=O)N/C=C\C(=O)OCc1ccccc1 | 89 µM | < 25% | 0.9 | 7% | 4% | –
21 | CCOC(=O)/C=C/N1CCCCCCC1=O | 93 µM | inactive | 1 | – | – | –
22 | CCOC(=O)/C(C)=C/NC(=O)c1ccccc1 | 120 µM | inactive | 1 | – | – | –
23 | CC(C)(C)OC(=O)/C=C/NC(=O)[C@@H](O)C(C)(C)CO | > 100 µM | < 25% | – | -8% | 14% | –
24 | CC(C)(CO)[C@@H](O)C(=O)N/[13CH]=[13CH]/[13C](=O)OCc1ccccc1 | – | – | – | – | – | Drug metabolism [1]: Metabolite_Notdetected
25 | CCN1C(=O)C=CC1=O [N-ETHYLMALEIMIDE] | – | – | – | – | – | Drug metabolism [12]: Metabolite_Detected
26 | CCOC(=O)/C=C/N1CCCCCC1=O | 181 µM | inactive | 0.9 | – | – | –
27 | CC(C)(CO)[C@@H](O)C(=O)N/C=C/C(=O)O | 36 µM | 87% | >2.8 | -17% | -23% | IC50 [13]: 39 µM; IC50 [5]: 14 µM; Drug metabolism [6]: Metabolite_Notdetected; selectivity ratio [9]: > 3; selectivity ratio [10]: > 3
28 | CC(C)(CO)[C@@H](O)C(=O)N/C=C\C(=O)O | > 200 µM | < 25% | – | – | – | –
29 | CC(C)(CO)[C@H](O)C(=O)N/C=C\C(=O)O | > 100 µM | < 25% | – | -11% | -19% | –
30 | CC(C)(CO)[C@H](O)C(=O)N/C=C\C(=O)OCc1ccccc1 | > 100 µM | < 25% | – | -7% | -2% | –
31 | CC(C)(CO)[C@H](O)C(=O)N/C=C/C(=O)O | > 100 µM | < 25% | – | -10% | 17% | –
32 | CCOC(=O)/C=C/N1CCCCCCCC1=O | 61 µM | inactive | 1.4 | – | – | –
